# Experimental data published in ChEMBL document CHEMBL1153764, “A facile one-pot green synthesis and antibacterial activity of 2-amino-4H-pyrans and 2-amino-5-oxo-5,6,7,8-tetrahydro-4H-chromenes” (2009).
# Experiments:
# Type in all cases: functional
# Pseudomonas putida [1] = test: Antibacterial activity against Pseudomonas putida MTCC 1072 at 128 ug/ml after 16 hrs by disc diffusion method; details: MTCC 1072, 16 h, read-out: IZ
# Method in brief: (§1)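 Disc diffusion zone-of-inhibition assay. The bacterial isolate was spread evenly over the surface of an agar plate. A filter disc loaded with a known amount of compound was placed on the surface, and the compound diffused into the surrounding agar. Plates were incubated 16 h until a bacterial lawn formed, and the zone of inhibition around the disc was then assessed.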
# Escherichia coli [2] = test: Antibacterial activity against Escherichia coli MTCC 41 after 12 to 16 hrs
# Method in brief: (§2)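 Tube broth dilution MIC. Tubes were inoculated with the bacterial strain and incubated 12–16 h. Growth was scored visually: a turbid tube means growth, a clear tube means no growth. MIC is the lowest concentration with no growth.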
# Escherichia coli [3] = test: Antibacterial activity against Escherichia coli MTCC 41 at 64 ug/ml after 16 hrs by disc diffusion method; details: MTCC 41, 16 h, read-out: IZ; method in brief: as §1
# Staphylococcus aureus [4] = test: Antibacterial activity against Staphylococcus aureus MTCC 1144 at 64 ug/ml after 16 hrs by disc diffusion method; details: MTCC 1144, 16 h, read-out: IZ; method in brief: as §1
# Staphylococcus aureus [5] = test: Antibacterial activity against Staphylococcus aureus MTCC 1144 after 12 to 16 hrs; method in brief: as §2
# Pseudomonas putida [6] = test: Antibacterial activity against Pseudomonas putida MTCC 1072 after 12 to 16 hrs; method in brief: as §2
# Escherichia coli [7] = test: Antibacterial activity against Escherichia coli MTCC 41 at 128 ug/ml after 16 hrs by disc diffusion method; details: MTCC 41, 16 h, read-out: IZ; method in brief: as §1
# Pseudomonas putida [8] = test: Antibacterial activity against Pseudomonas putida MTCC 1072 at 64 ug/ml after 16 hrs by disc diffusion method; details: MTCC 1072, 16 h, read-out: IZ; method in brief: as §1
# Staphylococcus aureus [9] = test: Antibacterial activity against Staphylococcus aureus MTCC 1144 at 128 ug/ml after 16 hrs by disc diffusion method; details: MTCC 1144, 16 h, read-out: IZ; method in brief: as §1
SMILES,zone of inhibition at 128 µg/mL (Pseudomonas putida [1]),MIC (Escherichia coli [2]),zone of inhibition at 64 µg/mL (Escherichia coli [3]),zone of inhibition at 64 µg/mL (Staphylococcus aureus [4]),MIC (Staphylococcus aureus [5]),MIC (Pseudomonas putida [6]),zone of inhibition at 128 µg/mL (Escherichia coli [7]),zone of inhibition at 64 µg/mL (Pseudomonas putida [8]),zone of inhibition at 128 µg/mL (Staphylococcus aureus [9])
CCOC(=O)C1=C(C)OC(N)=C(C#N)C1c1ccc([N+](=O)[O-])cc1 (stereo not drawn),< 1 mm,> 128 µg/mL,< 1 mm,< 1 mm,> 128 µg/mL,> 128 µg/mL,< 1 mm,< 1 mm,< 1 mm
CC1(C)CC(=O)C2=C(C1)OC(N)=C(C#N)C2c1ccc(Cl)cc1 (stereo not drawn),> 3 mm,128 µg/mL,> 2 mm,> 2 mm,128 µg/mL,128 µg/mL,> 3 mm,> 2 mm,> 3 mm
Cc1ccc(C2C(C#N)=C(N)OC3=C2C(=O)CC(C)(C)C3)cc1 (stereo not drawn),> 3 mm,> 128 µg/mL,> 2 mm,> 2 mm,> 128 µg/mL,128 µg/mL,> 2 mm,> 2 mm,> 2 mm
CC1(C)CC(=O)C2=C(C1)OC(N)=C(C#N)C2c1cccc(O)c1 (stereo not drawn),> 3 mm,128 µg/mL,> 2 mm,> 2 mm,> 128 µg/mL,64 µg/mL,> 3 mm,> 3 mm,> 2 mm
CC1(C)CC(=O)C2=C(C1)OC(N)=C(C#N)C2c1ccccc1 (stereo not drawn),> 2 mm,> 128 µg/mL,< 1 mm,< 1 mm,> 128 µg/mL,> 128 µg/mL,> 2 mm,> 2 mm,< 1 mm
COc1ccc(C2C(C#N)=C(N)OC3=C2C(=O)CC(C)(C)C3)cc1 (stereo not drawn),> 3 mm,64 µg/mL,> 3 mm,> 2 mm,> 128 µg/mL,128 µg/mL,> 3 mm,> 2 mm,> 2 mm
CC1(C)CC(=O)C2=C(C1)OC(N)=C(C#N)C2c1cccc([N+](=O)[O-])c1 (stereo not drawn),> 3 mm,128 µg/mL,< 1 mm,> 2 mm,128 µg/mL,128 µg/mL,> 3 mm,< 1 mm,> 3 mm
CC1(C)CC(=O)C2=C(C1)OC(N)=C(C#N)C2c1ccc([N+](=O)[O-])cc1 (stereo not drawn),> 3 mm,64 µg/mL,> 3 mm,> 3 mm,64 µg/mL,128 µg/mL,> 3 mm,< 1 mm,> 3 mm
CCOC(=O)C1=C(C)OC(N)=C(C#N)C1c1cccc([N+](=O)[O-])c1 (stereo not drawn),< 1 mm,> 128 µg/mL,< 1 mm,< 1 mm,> 128 µg/mL,> 128 µg/mL,< 1 mm,< 1 mm,< 1 mm
CCOC(=O)C1=C(C)OC(N)=C(C#N)C1c1ccccc1 (stereo not drawn),> 3 mm,64 µg/mL,> 3 mm,< 1 mm,128 µg/mL,128 µg/mL,> 3 mm,< 1 mm,> 3 mm
CCOC(=O)C1=C(C)OC(N)=C(C#N)C1c1cccc(Cl)c1 (stereo not drawn),> 3 mm,128 µg/mL,< 1 mm,< 1 mm,128 µg/mL,128 µg/mL,> 3 mm,< 1 mm,> 3 mm
CCOC(=O)C1=C(C)OC(N)=C(C#N)C1c1ccc(Cl)cc1 (stereo not drawn),< 1 mm,> 128 µg/mL,< 1 mm,< 1 mm,> 128 µg/mL,> 128 µg/mL,< 1 mm,< 1 mm,< 1 mm
CCOC(=O)C1=C(C)OC(N)=C(C#N)C1c1ccc(C)cc1 (stereo not drawn),< 1 mm,> 128 µg/mL,< 1 mm,< 1 mm,> 128 µg/mL,> 128 µg/mL,< 1 mm,< 1 mm,< 1 mm
CCOC(=O)C1=C(C)OC(N)=C(C#N)C1c1cccc(O)c1 (stereo not drawn),> 3 mm,> 128 µg/mL,< 1 mm,< 1 mm,> 128 µg/mL,128 µg/mL,< 1 mm,< 1 mm,< 1 mm
CCOC(=O)C1=C(C)OC(N)=C(C#N)C1c1ccc(OC)cc1 (stereo not drawn),> 3 mm,128 µg/mL,< 1 mm,< 1 mm,128 µg/mL,128 µg/mL,> 3 mm,< 1 mm,> 3 mm
CC1(C)S[C@@H]2[C@H](NC(=O)[C@H](N)c3ccccc3)C(=O)N2[C@H]1C(=O)O [AMPICILLIN],0 mm,16 µg/mL,> 5 mm,> 5 mm,–,> 256 µg/mL,> 5 mm,0 mm,> 5 mm
